According to the EternaBench riboswitch data:

System: MS2 coat protein
Test: apparent Kd, MS2 coat protein; higher = weaker binding; RNA-MaP array; FMN 200 µM where present
How it was run: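 In 100 mM Tris-HCl pH 7.5, 80 mM KCl, 4 mM MgCl2, BSA, DTT, yeast tRNA and Tween-20, SNAP-549-labelled MS2 coat protein was titrated from 0.7 or 1.5 nM, doubling to 3 µM, over designs transcribed by stalled E. coli RNA polymerase on Illumina sequencing-chip clusters. This was done first without ligand, then with ligand held constant. After green signal was normalised to red-channel RNA signal and control-cluster median Fmax, the apparent Kd was taken as the median of filtered per-cluster binding-curve fits.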

[1] = designed as: ON switch for flavin mononucleotide, no ligand
[2] = ligand present: flavin mononucleotide, designed as: ON switch for flavin mononucleotide
[3] = designed as: OFF switch for flavin mononucleotide, no ligand
[4] = ligand present: flavin mononucleotide, designed as: OFF switch for flavin mononucleotide

Sequence | apparent Kd [1] | apparent Kd [2] | apparent Kd [3] | apparent Kd [4]
GACAUGAGGAUCACCCAUGUCCAACCAGAAGGCCAGAAAUCGAACCCGUGUAUCGGGUCCGAGAUGGAGGAUAUGGGCGCCGAA | 72.4 nM | 32.4 nM | – | –
CACGGAUAGUAGAAGGGUGACAUGAGGAUCACCCAUGUACUUAUGUAGGUAUUACUAUAUAAUUCACAGGAUAUACUAUCCGUG | 794 nM | 90.3 nM | – | –
AAUAUAAAGCAGAAGGCCUUAUUACAUGAGGAUCACCCAUGUAAUCGUGGGAGGAUAUGCAUGAUACAACUACGUAUCGUAGCA | 9.33 nM | 5.19 nM | – | –
AAUUCACAUGAGGAUCACCCAUGUCAGGAUAUGGUUUCACGGGUUUCGGUGCGUGAGGCCAGAAGGGACAGCUA | – | – | 61 nM | 73.7 nM
GGAUGAUAAAUAGGAUAUUAAUUGUAAUUAGGUUAAGAAGGAUUAAUGAUUUAAACGACCAGUUACAUGAGGAUCACCCAUGUU | 177 nM | 161 nM | – | –
GUAGCAUACCAAGGAUAUUUAGGACUUUGAUAGACAUGAGGAUCACCCAUGUGGCGUUAGUCACGGGAGAAGGUGGUAUGCUAC | 63.5 nM | 16.9 nM | – | –
CCGGAAACGGGUAGCUGACAUGAGGAUCACCCAUGUGUUUCACAGGAUAUGGAUCCUAAUUGGAUCCAGAAGGGUGUCAGCUAC | 1040 nM | 157 nM | – | –
AAUAAGUGAGGAUAUACGUCUGGACCCGGGAGGGCUAUAUAACAUGAGGAUCACCCAUGUAGAAGGCACAAUAA | – | – | 13.9 nM | 15.9 nM
GUCCCUACAUGAGGAUCACCCAUGUGGGCGGUAAGGAGCCCACAGGAUAUGCGAAGUAGGACAUAGCAGAAGGGUGGUGUUCAG | 146 nM | 97.3 nM | – | –
AGACUGAAGCAAGGAUAUUGUAAAGUUAUCGUACAAGAAGGUGCUGUUUAUGUCUCUUUACAUGAGGAUCACCCAUGUUUUUAA | 22.6 nM | 24.2 nM | – | –
GCAUCCUGGUAGAAGGGACAUCGGCUGGUAAGCAUCAUCUCCUUCUCACAUGAGGAUCACCCAUGUCAGGAUAUACCAGGACGC | – | – | 12.3 nM | 42.1 nM
CCGGAUACGGGUAGCUGACAUGAGGAUCACCCAUGUGAAUCUGAGGAUAUGGAUCCUAAUUGGAUCCAGAAGGCAGUCAGCUAC | 618 nM | 61.5 nM | – | –
UGUAUGGACAGAGGAUAUACCGAUAGGAUCUACUAUCGAAGAAUCCUCACAUGAGGAUCACCCAUGUAGAAGGCUGUCCAUACU | – | – | 41.3 nM | 665 nM
AACUGACAUGAGGAUCACCCAUGUCAGGAUAUGACUUGAUAGAAAAUAAAAUAUCAUGUCAGAAGGGACAUGGG | – | – | 20.2 nM | 18.5 nM
UCAACCGGCGCCGGUUGAACAUGAGGAUCACCCAUGUACUCCAGAAGGCCGCCCAAGAACGGAGUGGAGGAUAUGGAAGUUCUC | 47.2 nM | 30.1 nM | – | –
GGAUUACAUGAGGAUCACCCAUGUGAGGAUAUCGAUGUCCUCAGUGGAGUGCGGGACUCGAGAAGGCACUUGGA | – | – | 172 nM | 169 nM
ACAAAUGGAGGAUAUACAUGAGGAUCACCCAUGUUUAUCCUACAUAUGUGAUAAUCAUGUAGAAGGCCAUUUGA | – | – | 24.7 nM | 15.9 nM
ACGUGUCGUGUAGGAUAUGACACAGGAAACUGGUCAGAAGGACAUGAGGAUCACCCAUGUAAAGUGUUUAAGAAUGACGUAUGC | – | – | 43.9 nM | 106 nM
UUGGACGUCGUAGGAUAUGUAGGAUAUUCCUACAUGAGGAUCACCCAUGUUAACAUGGAAGAAGGACAGAAGGACGAUGUCCAU | 326 nM | 4.76 nM | – | –
GCAUUUGAGCAGGAUAUAGCCUGAACAUAAUGGUUAGAAGGGCUCACAUGAGGAUCACCCAUGUGGUGUCCUAA | – | – | 12.8 nM | 36 nM
UUCGGCGCAGGAUAUGCAGUUCUGUGUUGAAUCGGCGCGGGACAUGAGGAUCACCCAUGUAGAAGGGUGUUGGG | – | – | 374 nM | 239 nM
AUCAUGUGAGGAUAUAAAAUGAAUAUAAAUUAUUAUCUUGAUUAGAAGGCACAUGAGGAUCACCCAUGUCUGAA | – | – | 32.5 nM | 39.2 nM
CGCUGAGGCGAGAAGGCACAAGAGUGGUGGCGGACAUGAGGAUCACCCAUGUGAGGAUAUCGCACUUGGCGGUGCCUAAAACUA | – | – | 344 nM | 39 nM
AAUAAGCUAGGAUAUACAUGAGGAUCACCCAUGUGAGGGCACGGCCGGCGCGUUUCCGGUAGAAGGAGUCAUAA | – | – | 34.5 nM | 25.2 nM
ACGUCCCUCCAGAAGGGCAACUCGACAUGAGGAUCACCCAUGUUUACUUGCAGGAUAUGGUGGUAGAUCUAGUUAGCUCGAAGG | 176 nM | 47.4 nM | – | –
AAUUUACAGCUAGGAUAUACAUGAGGAUCACCCAUGUAAUGAUAGGAUCUUAUGAUCGUAUCAGUGUAGAAGGAGCAAAUAAGA | – | – | 9.39 nM | 8.81 nM
UUAACAUGAGGAUCACCCAUGUAUAGAUCGGUUAAUAGAAGUGAGGAUAUGCUUAAAUUCAGGUAGCAGAAGGCACUGGGUACU | 26.9 nM | 29.9 nM | – | –
ACGUGACAUGAGGAUCACCCAUGUGAGGAUAUCUGGAUAAUUUUUAUUUUAGAUAUCCAGAGAAGGCACAUGUU | – | – | 206 nM | 173 nM

Sequence | apparent Kd [1] | apparent Kd [2] | apparent Kd [3] | apparent Kd [4]
CAGCGCUGUCGAGAGGAUAUGCGGUGAUGGACAUGAGGAUCACCCAUGUUAGCGACAGCAUCACGGCAGAAGGCUCUACCGCUGC | 31.5 nM | 21.7 nM | – | –
GCGUCAUGCAGAGGAUAUUGUUGCGGAUCUCUAUAAGAAGGCUGUACAUGAGGAUCACCCAUGUCACCACAUGAGGGUCACGUG | – | – | 22.1 nM | 41.2 nM
CUUAGACAUGAGGAUCACCCAUGUGAGGAUAUGAUGCGAUCGUCGAAAGACGAUAGCAUCAGAAGGUACAAAUG | – | – | 86 nM | 67 nM
CGGUAAACCACAGGAUAUGGCUAGCAUAGCUAGCCAGAAGGGUGGUCGAAACCAUGUAAAUACAUGAGGAUCACCCAUGUAUCC | 501 nM | 52.6 nM | – | –
ACGCCCUAGUAGAAGGGACAUCGGCUGGUAAGCAUCAUCUCCUUCUCACAUGAGGAUCACCCAUGUCAGGAUAUACUAGGAUGC | – | – | 12.2 nM | 35.1 nM
AUUAUACAUGAGGAUCACCCAUGUUUUGGUGGGUCAGGAUAUAAAUUGAAUGAGUUUUAGUUAGAAGGGACAUUUA | 56.5 nM | 42.9 nM | – | –
UUAAUAAGUGUGAGGAUAUGCUGGUCCUUGGAUCAGCAGAAGGCACAUGAGGAUCACCCAUGUACAAUAUAUUA | – | – | 33.6 nM | 215 nM
UAAGCGUAUGUUAGGAUAUGCUGGUCCUUGGAUCAGCAGAAGGAACAUGAGGAUCACCCAUGUAGAAUCGUUUA | – | – | 18.3 nM | 40.2 nM
GUCAGCUCGUGAGGAUAUACAACACUGCUUCGGCAGUGUAGUAAGAUCACAUGAGGAUCACCCAUGUAGAAGGCACGAGCUGAU | – | – | 6.05 nM | 26.3 nM
GGGUACAUCGGAGGAUAUCAUGUAAAUACAUGAGGAUCACCCAUGUCGAUGGAGACAUCCGAGAUUGAGAAGGCCGAUGUACCG | 29.3 nM | 13.3 nM | – | –
GGACAUUUACAGAAGGGCAAUUUAUUUAUUGAUUAUUUAGUUCUGUUUUGCAGGAUAUGUUUUACAUGAGGAUCACCCAUGUCC | 66.8 nM | 36.2 nM | – | –
UUAAGUCAUGUAGGAUAUCCGAGGCGAAGCGUUGGAGAAGGACAUGAGGAUCACCCAUGUUCUAGCGUCUGAGUACAGAUGCAG | – | – | 29.5 nM | 94.7 nM
ACAGAGCCUGACAUGAGGAUCACCCAUGUUAGAUUGUUAUGUCAGGAUAUUGUCUAGCAACUAGACAAGAAGGGACGCUCUGUG | 71.2 nM | 8.88 nM | – | –
AUUAUAUAGCAAGGAUAUAGAAUAUUAUUUUAACAUGAGGAUCACCCAUGUAACCUUAUGUGUAGCUAGAAGGUGCAUUUAUUA | – | – | 73.2 nM | 109 nM
AAUUGUUUCUGAGGAUAUCAGUAGUAUGCUUUUUGAGAAGGCAGUACAUGAGGAUCACCCAUGUUGUGGUUUGAUAGAAUGAUA | 193 nM | 182 nM | – | –
GGUGCGAUGUAGAAGGCAGAUCUGAUUCAGAUCUGAGGAUAUACAUGAGGAUCACCCAUGUAAACGCACCGCACGAGAGUGCAA | – | – | 6.6 nM | 8.12 nM
CAAUUUAUAACAGGAUAUAUAAUACAAUGGUUAAUAGAAGGGUUUAAUACAUGAGGAUCACCCAUGUCAUGUGUCAUAAUUACC | – | – | 23 nM | 17.1 nM
UAUAUAUAGUAAGGAUAUGUAAUUAUUUUAGAAACAGAAGGUACUGACAUGAGGAUCACCCAUGUUUUAGUGUGGGCAUGUAGA | – | – | 90.4 nM | 147 nM
GUGGUCAGACAUGAGGAUCACCCAUGUGGAAUAAAUAAGGACAAGGAUAUGGAAUAUAGGAUAUACCAGAAGGUGUGGUUGGUG | 70 nM | 86 nM | – | –
UCGAAGAAUGCAGGAUAUACAUGAGGAUCACCCAUGUCACGGUCGGCUUCUGUAGAAGGGCACUUACCCAGGUAAAUUGCUUGG | – | – | 5.39 nM | 5.81 nM
AAGUAGUGAGGAUAUACAUGGAUAUACAUUCAUGUGGACCUACAUGAGGAUCACCCAUGUAGAAGGCACUAAUA | – | – | 33.8 nM | 28.6 nM
GCUAGGAGUGUGAGGAUAUGCUGAACCUUGGUUCAGCAGAAGGCACAUGAGGAUCACCCAUGUGAAGACCUAGC | – | – | 25.7 nM | 149 nM
UGAUCCGCAUCGGCGCACAAGACAUGAGGAUCACCCAUGUACAGAAGGCGAAAAGCGAAGGCGGUCGAGGAUAUGUACCUACGG | – | – | 6.92 nM | 15.7 nM
ACAUGAUCAGGAUAUACAUGAGGAUCACCCAUGUUUAUCAGGGAAAAACCUUCUACAUGUAGAAGGGAUCUUGU | – | – | 14.9 nM | 14.2 nM
ACGGAGUCAGGAUAUUUAGAGCGUUGGCAAUGCUAGCGCAUGGAGAAGGGACAUGAGGAUCACCCAUGUUUGGA | – | – | 39.9 nM | 39.9 nM
UAAAUUAACAAGAAGGCUAACAUGAGGAUCACCCAUGUUGUACAUGGAUAUAGAGGAUAUUGCUAAUAAUUAUUUAUCAUAAUU | – | – | 24.4 nM | 20.1 nM
GUAGCUAUCGGAGGAUAUUCAUACCGGAAACGGACAUGAGGAUCACCCAUGUGUCGAAAGCCUUGGGAGAAGGCCGAUAGCUAC | 181 nM | 59.2 nM | – | –
